# Screening data (PubChem BioAssay)
# Most compounds without a hit are left out; they make up all but 3% or so of the library.
# rRNA inh HTS: inhibitors of bacterial rRNA selective over humanized ribosomes; E. coli WT GFP vs humanized-ribosome RFP mutants, fluorescence, 24 h; active compounds read low; DMSO median 0, no signal -100; GFP signal change (wild-type ribosome), % (no concentration beside the values); 350,000 compounds, 1.6% hits; AID 720706;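 active means significant combined selectivity score with lowered wild-type GFP, culture density cut under 30%, mutant RFP and density less affected; inactive means any of these conditions unmet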
# SIRT5 inh: sirtuin-5 (human) deacylase inhibition; Q9NXA8; Purified SirT5, succinyl-peptide AMC, trypsin-coupled fluorescence; inhibition, % at 15 µM; 330,000 compounds, 1.1% hits; AID 652115; in the data active means inhibition above about 15%
# Target sequence (Q9NXA8 whole entry, looked up): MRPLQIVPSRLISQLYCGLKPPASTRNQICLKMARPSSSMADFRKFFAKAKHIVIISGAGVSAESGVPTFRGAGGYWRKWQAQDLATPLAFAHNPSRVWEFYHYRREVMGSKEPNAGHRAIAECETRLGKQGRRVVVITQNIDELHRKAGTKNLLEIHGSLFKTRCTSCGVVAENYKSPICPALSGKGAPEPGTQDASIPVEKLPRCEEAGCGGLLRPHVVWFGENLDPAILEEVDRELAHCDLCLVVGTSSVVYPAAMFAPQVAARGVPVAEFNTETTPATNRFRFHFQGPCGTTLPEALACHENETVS
# Statin myotox sup: suppression of simvastatin myotoxicity | C2C12 myotubes + simvastatin, ATP luminescence, 48 h; scaled: DMSO 0, geranylgeraniol control 100 | rescue of ATP level, % at 7.49 µM | 330,000 compounds, 0.78% hits | AID 602340;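 active means mean ATP rescue above about 67%, or every replicate alone reaching that limit, limit read from the data, passing the limit was not always enough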;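 further: myotubes were challenged with 10 µM simvastatin during compound exposure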
# S100A4 MyoIIA: blocks human S100A4 binding to myosin IIA peptide; P26447; S100A4/TAMRA-MyoIIA peptide fluorescence polarization; inhibition, % at 10.7 µM; 360,000 compounds, 0.14% hits; AID 652163;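 active means mean inhibition of at least 70% across replicates, with every replicate also reaching that level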
# Target sequence (P26447 whole entry, looked up): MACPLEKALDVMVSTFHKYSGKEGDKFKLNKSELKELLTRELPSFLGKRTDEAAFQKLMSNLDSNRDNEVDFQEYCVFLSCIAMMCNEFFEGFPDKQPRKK
#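 incubation = readout 5 min after mixing, signal stable up to 60 min | system = S100A4 monomer protein | buffer or medium = HEPES pH 7.2 with CaCl2, KCl, NaCl, DTT, Triton | benchmarks = neutral control DMSO, positive control TFP | also added = fluorescent myosin IIA peptide, 5 nM | compound dosing = one concentration per compound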
# Cneo AK release: Cryptococcus neoformans lysis via adenylate kinase release | C. neoformans lysis, adenylate kinase release luminescence, 4 h; normalised: neutral wells 0, clomiphene wells 100 | lysis activity, % at 15 µM | 360,000 compounds, 0.2% hits;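 active means mean lysis activity across replicates of at least 80%, whatever share of replicates individually reach that level; inactive means mean lysis activity below 80%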
#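 Material: C. neoformans cells | Amount: Yeast cell density of 5 × 10^6 cells/mL | Medium: Fresh YPD growth medium | Dosing: Single dose | Times: Static 4 h at 37 °C with compound, 1 h detection | Detection: AK luminescence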
# PGC1a acetyl inh: PGC1a acetylation modulation, inhibitor mode; inhibition, % at 15.6 µM; 350,000 compounds, 0.17% hits; U2OS PGC1a acetylation, AlphaScreen anti-acetyl-lysine; with virally co-expressed GCN5 acetyltransferase;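 active means every replicate shows inhibition of at least 40%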;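 further: 0% = neutral control wells and 100% = positive control wells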
# The depositor's hits bear a star; nt = not tested or not shown.
SMILES,rRNA inh HTS,SIRT5 inh,Statin myotox sup,S100A4 MyoIIA,Cneo AK release,PGC1a acetyl inh
CN(c1cccc(NC(=O)c2ccc(N(C)S(=O)(=O)c3ccccc3)cc2)c1)S(C)(=O)=O,-17*,1,nt,3,nt,nt
COc1ccc(-c2nc(CN3CCCCC3c3nccn3C)c(C)o2)c(C)c1C (centres undefined),-33*,3,-1,-5,0,19
COc1ccc(-c2cnc3c(c2)C(=O)N([C@H](C)CO)C[C@H](C)[C@H](CN(C)S(=O)(=O)c2ccc(F)cc2)O3)cc1,-1,6,102*,-3,7,-25
C[C@@H]1CN([C@H](C)CO)C(=O)c2cc(C#CCN(C)C)cnc2O[C@@H]1CN(C)C(=O)c1cnccn1,3,0,6,10,0,13
CC1CCC2(CC1)Nc1ccccc1C(=O)N2c1ccccc1 (centres undefined),nt,nt,nt,nt,0,-10
N#CCCN1CCN(Cn2c3ccccc3c3ccccc32)CC1,nt,nt,114*,nt,1,6
C=CCNC(=O)CSc1nc2cc(C(=O)OCC)ccc2n1CC,-43*,-1,18,0,1,2
CCOC(=O)N1CCN(C(=O)C2CCC(=O)N(Cc3cccc(C(F)(F)F)c3)C2)CC1 (centres undefined),10,21*,-3,-7,0,nt
Cc1cccc(NC(=O)/C(C#N)=C\c2cc(C)n(-c3ccc(C(=O)O)cc3)c2C)c1,-28*,8,nt,1,nt,nt
C[C@H](CO)N1C[C@H](C)[C@@H](CN(C)Cc2ccc(-c3ccccc3)cc2)Oc2ccc(NC(=O)Nc3cccc4ccccc34)cc2CC1=O,5,nt,nt,nt,nt,nt
COCC#Cc1cnc2c(c1)C(=O)N([C@@H](C)CO)C[C@@H](C)[C@@H](CN(C)C(=O)C1CC1)O2,4,4,13,0,87*,-4
CCc1nc2ccc(C(=O)NCCCN(C)C)cn2c1N(C)Cc1ccc(OC)cc1,-2,1,-12,-7,1,nt
O=C(c1cccnc1)N1C[C@H]2[C@@H](c3ccccc31)[C@H](CO)N2C(=O)CN1CCOCC1,3,-1,1,9,2,1
C[C@H](NC(=O)C[C@@H]1C[C@H]2c3cc(NC(=O)CN(C)C)ccc3O[C@H]2[C@@H](CO)O1)c1ccccc1,2,-4,6,10,8,6
CC=Cc1ccc2n(c1=O)C[C@H]1[C@H](CO)[C@@H](C(=O)NCCCN(C)C)[C@@H]2N1C(=O)c1ccccc1 (mixture of isomers),1,nt,nt,nt,nt,-8
COc1ccc(C(=O)N/N=C/c2ccc(OC)c(CN3CCCc4ccccc43)c2)cc1,nt,nt,-14,nt,4,nt
Cc1[nH]c(=O)c(C(=O)/C=C/c2ccccc2F)c2c1CCCC2,-18*,2,nt,1,-4,41
C[C@@H]1CN([C@H](C)CO)S(=O)(=O)c2ccc(-c3cccnc3)cc2O[C@@H]1CN(C)C(=O)CC1CC1,0,3,-6,108*,-6,12
Cc1cccc(NC(=O)CSc2nccn2C)c1,nt,nt,nt,nt,nt,0
C[C@@H]1CN([C@@H](C)CO)C(=O)Cc2cc(NS(=O)(=O)c3ccc(Cl)cc3)ccc2O[C@H]1CN(C)Cc1ccc(-c2ccccc2)cc1,5,nt,69*,nt,nt,-16
O=C(CN1c2ccccc2Sc2ccccc21)N/N=C/c1ccccc1,0,nt,-4,-5,0,nt
S=C(NCCN1CCOCC1)Nc1ccc(-c2nc3ccccc3[nH]2)cc1,-24*,2,nt,-14,nt,-8
O=C(Nc1cc(F)ccc1F)N1CC(=O)N2[C@H](CO)[C@H](c3ccc(-c4cccnc4)cc3)[C@H]2C1,0,1,nt,-7,nt,-4
Cc1cccc2c(-c3ccccc3)cc(=O)[nH]c12,nt,nt,84*,nt,2,3
O=C(Cc1ccc(Br)cc1)Nc1cccc(S(=O)(=O)N2CCOCC2)c1,-30*,-5,16,1,-4,-4
SMILES,rRNA inh HTS,SIRT5 inh,Statin myotox sup,S100A4 MyoIIA,Cneo AK release,PGC1a acetyl inh
CC1(C)OC2OC(C(=O)N/N=C/c3ccccc3F)C3OC(C)(C)OC3C2O1 (centres undefined),0,1,103*,-5,0,-7
CCN1CCCCC(=N/O)/C(=N/O)CCCC1,4,18*,-13,1,-5,nt
COc1ccc(NC(=O)N(C)C[C@@H]2Oc3cc(C#CCC(C)C)ccc3S(=O)(=O)N([C@@H](C)CO)C[C@@H]2C)cc1,-2,29*,18,-7,-7,-6
CCC12CC3CC(C1)CC(C(=O)Nc1nn[nH]n1)(C3)C2,-4,-3,63,-4,-1,4
Nc1nnc(SCC(=O)Nc2ccc(Cl)c(C(=O)O)c2)s1,12,17*,nt,4,nt,1
O=C(NC1CCCCC1)C1CCN(C(=O)NCc2ccccc2)CC1,nt,nt,103*,nt,-2,-5
C[C@@H]1CN([C@@H](C)CO)S(=O)(=O)c2ccc(C3=CCCC3)cc2O[C@@H]1CN(C)Cc1ccccn1,-8,4,-28,6,9,21
O=C1C/C(=C/NCc2ccccc2)C(=O)N1,nt,nt,95*,nt,-4,-2
Cc1ccc(NC(=O)C2(c3ccccc3)CC2(Cl)Cl)cc1C (centres undefined),nt,nt,143*,nt,-1,-3
C[C@H]1CN([C@@H](C)CO)C(=O)Cc2cc(NC(=O)CCCCCC(=O)Nc3ccccc3N)ccc2O[C@@H]1CN(C)C(=O)Nc1ccc(C(F)(F)F)cc1,3,nt,1,nt,0,-5
FC(F)(F)c1ccc(-c2nc3ccccc3s2)cc1,0,-3,-10,2,-2,2
CC(C)C#Cc1cnc2c(c1)C(=O)N([C@H](C)CO)C[C@@H](C)[C@H](CN(C)Cc1cncnc1)O2,2,-4,10,0,10,4
C[C@@H]1CCCCO[C@@H](CN(C)C(=O)Cc2ccccc2)[C@@H](C)CN([C@@H](C)CO)C(=O)c2cc(NC(=O)Nc3ccc(C(F)(F)F)cc3)ccc2O1,1,3,-94,-2,1,nt
CC(C)(Cc1ccc(O)cc1)NC(=O)CC(=O)N/N=C/c1ccc([N+](=O)[O-])cc1,-17*,-3,-7,-1,nt,1
N#CCCn1c(=O)n(CCC#N)c2ccccc21,7,-1,nt,-8,nt,-3
Cc1ccc(N(C)S(=O)(=O)c2ccc3c(c2)CC(C)N3C(=O)C2CC2)cc1 (centres undefined),-10,-2,-2,0,nt,-10
O=C(Nc1ccc(-c2ccccc2)cc1)[C@H]1[C@H](CO)[C@H]2Cn3c(cccc3=O)[C@@H]1N2Cc1ccncc1,-1,nt,28,nt,nt,nt
